TNAP act hi DEA: TNAP activators at high phosphate acceptor level, primary screen, biochemical, luminescence, uHTS | Alkaline phosphatase, tissue-nonspecific isozyme (Homo sapiens), P05186 | 200,000 tested, under 10 active | purified TNAP, CDP-star luminescence, 1 M DEA, 30 min; hits give high values; 0 = EDTA background, 1 = DMSO-only activity | activation factor at 20 µM;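 active means activation factor at least 2 at 20 µM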
Target sequence (P05186 whole entry, looked up): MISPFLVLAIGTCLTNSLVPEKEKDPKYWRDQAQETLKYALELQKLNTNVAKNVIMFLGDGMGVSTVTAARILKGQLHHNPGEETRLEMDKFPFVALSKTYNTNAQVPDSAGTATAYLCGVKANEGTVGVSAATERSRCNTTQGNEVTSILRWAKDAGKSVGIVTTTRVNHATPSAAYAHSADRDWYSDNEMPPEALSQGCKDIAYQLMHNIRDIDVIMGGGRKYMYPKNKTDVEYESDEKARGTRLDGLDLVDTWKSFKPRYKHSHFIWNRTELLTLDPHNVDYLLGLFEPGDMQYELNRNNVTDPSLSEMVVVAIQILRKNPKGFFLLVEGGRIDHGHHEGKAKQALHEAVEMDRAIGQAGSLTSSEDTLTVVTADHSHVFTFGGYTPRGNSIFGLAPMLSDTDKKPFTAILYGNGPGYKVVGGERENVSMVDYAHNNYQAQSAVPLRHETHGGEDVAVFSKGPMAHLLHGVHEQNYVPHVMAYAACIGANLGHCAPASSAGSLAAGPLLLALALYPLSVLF
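Measured by: Luminescent substrate turnover signal | Test system: Human TNAP | Input: TNAP 1/800 final | Dosing: 20 µM single point | Schedule: 30 min, room temperature | Controls: EDTA wells as negative control, DMSO wells as positive control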
TNAP inh hiacc: human TNAP enzyme inhibitors, primary screen, biochemical, luminescent, high phosphate acceptor level, uHTS; Alkaline phosphatase, tissue-nonspecific isozyme (Homo sapiens), P05186; purified TNAP, CDP-star luminescence, 1 M DEA; AID 1135, 2008; 0.03% of 200,000 active; inhibition, % at 20 µM;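 active means over 50% inhibition of tissue-nonspecific alkaline phosphatase at 20 µM in the single-dose screen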;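 further: plate controls were DMSO wells for no effect and EDTA-quenched wells as full inhibition for full effect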
NCF1 inh: p47phox/p22phox peptide binding inhibitors, primary screen, biochemical, uHTS, NADPH oxidase regulatory subunit. inhibition, % at 24.7 µM. 0.53% of 220,000 active. fluorescence polarization, 2 h;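 active means inhibition above about 30%, limit read from the data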;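 further: 0% = p47phox with labelled peptide and 100% = labelled peptide alone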
TNAP inh noacc: human TNAP enzyme inhibitors, primary screen, biochemical, luminescent, no phosphate acceptor, uHTS; purified TNAP, CDP-star luminescence, 30 min; inhibition, % at 20 µM; 0.26% of 200,000 active; AID 1012, 2008;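 active means tissue-nonspecific alkaline phosphatase inhibition above about 50% at 20 µM in the single-dose screen, limit read from the data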;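 further: 0% = DMSO negative control and 100% = EDTA positive control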
Ins promoter up: insulin promoter activators in MIN6 cells, imaging, high-content screening, mouse beta cells. MIN6 insulin promoter-GFP reporter; hits give high values. z-score at 5 µM. 0.3% of 190,000 active. AID 1625, 2009;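 active means z-score above 3 at 5 µM with at least 500 cells counted in the well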
Autophagy HCS: autophagy modulators in MEF cells, primary screen, imaging, high-content, MEF GFP-LC3. calls only at 10 µM (by protocol). MEF GFP-LC3 puncta imaging; test concentration mostly 10 µM. 0.98% of 190,000 active;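 active means percentage of spot-positive cells more than 3 SD above its plate mean, without a fluorescence outlier flag or 80% toxicity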;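 further: spot-positive cell cutoff set from DMSO-treated cells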
An asterisk follows results filed as active; i = inactive; nt = no result shown; + = active, no number. Rows were chosen to be rich in hits. Some 1.8% of all compounds tested hit in one or more screens of this group.

SMILES | TNAP act hi DEA | TNAP inh hiacc | NCF1 inh | TNAP inh noacc | Ins promoter up | Autophagy HCS
Cc1cc(NC(=O)c2cc(-c3ccc(C)s3)nc3ccccc23)no1 | 1 | -4 | 2 | -17 | 1.2 | i
CN1/C(=C\C=C2/C(=O)Oc3ccccc3C2=O)C(C)(C)c2ccccc21 | 0.5 | 45 | -267 | 27 | nt | +
CN1CCN(C2=C(Cl)C(=O)C(c3cnc(N4CCCCC4)s3)=C(Cl)C2=O)CC1 | 0.9 | 7 | 48* | 22 | nt | i
Cc1cccc(NC(=O)c2ccc([N+](=O)[O-])s2)c1C | 1 | 2 | -15 | -9 | 0.25 | i
CCN(CC(=O)NC(C)C)C(=O)[C@H](C)NC(=O)c1ccc(Br)cc1 | 1 | 1 | -9 | 8 | 0.08 | i
CCOc1ccccc1OCCOCCN1CCN(Cc2ccccc2)CC1 | 1.1 | -6 | 40* | -7 | -0.29 | i
CCOCCOC(=O)c1[nH]c2c(c1C)C(=O)CC(c1cccs1)C2 (stereo unspecified) | 1 | -3 | -2 | 13 | nt | +
COc1cccc(/C=C/C(=O)Nc2cccc(C(C)=O)c2)c1OC | 1 | -1 | -9 | -4 | 0.86 | i
C/C(N)=C(/C#N)C(=O)CSc1nnc(-c2ccc3c(c2)OCO3)o1 | 1 | -3 | 42* | -9 | 0.07 | i
CCN1/C(=C/c2ccc3cccc(C)c3[n+]2CC)Sc2ccccc21 | 0.7 | 27 | -81 | 31 | nt | +
CC1(C)CC(=O)C2=C(C1)C(c1cn(-c3ccccc3)nc1-c1ccccc1)C(C#N)=C(N)O2 (stereo unspecified) | 1 | -1 | -12 | -13 | -0.36 | i
COc1ccc(N2CSC3=C(C#N)C(c4cc(OC)c(OC)cc4OC)CC(=O)N3C2)c(OC)c1 (stereo unspecified) | 1 | 1 | 33* | -5 | -0.53 | i
CCCCCCN1C=CC(=C/C=C(\C#N)C(=O)OCC)C=C1 | 0.7 | 30 | 33* | 18 | nt | +
COCCNCCCCOc1ccc(Br)cc1C | 1 | -3 | 15 | 2 | -0.36 | i
CC1(C)CC(=O)c2c(-c3cccnc3)n[nH]c2C1 | 1.1 | -6 | -9 | 72* | -0.56 | i
COc1cccc(C(=O)NC2CCN(C(=O)N3CCCCC3)CC2)c1 | 1 | -1 | 2 | -1 | -0.81 | i
O=c1c2ccccc2sn1-c1ccc(S(=O)(=O)N2CCCCC2)cc1 | nt | nt | nt | nt | nt | i
Cc1nn(Cc2ccccc2)c(C)c1NC(=O)CSc1nc(-c2ccccc2)nc2c1cnn2-c1ccccc1 | 1 | -2 | 32* | -7 | -0.23 | i
COc1cccc(/C=N/NC(=O)COc2cccc3cccnc23)c1O | 1 | 2 | -3 | -122 | nt | i
COc1cc2c(cc1O)CC[C@@H]1[C@@H]2CC[C@]2(C)[C@@H](O)CC[C@@H]12 | 1 | -4 | 4 | -4 | -0.38 | nt
COc1ccc(CCNC(=O)C(=O)NCc2cccs2)cc1OC | 1 | -4 | -3 | -9 | -1.6 | i
COc1ccc(-c2[nH]ncc2CN2CCN(Cc3cccs3)CC2)c(F)c1 | 1 | -5 | -4 | 63* | -0.1 | i
O=C(COc1ccccc1C(=O)N/N=C\c1ccc(O)c(O)c1)N/N=C/c1ccc(O)c(O)c1 | 0.4 | 60* | -78 | 92* | -0.22 | i
COc1cc2nc(NCCCN3CCN(C)CC3)n3nc(-c4ccccc4)nc3c2cc1OC | 1.1 | -6 | -4 | -18 | -0.47 | +
Cc1ccc(-c2nc(Nc3ccccc3)n[nH]2)cc1 | 1 | 0 | 0 | 50* | -0.09 | i
SMILES | TNAP act hi DEA | TNAP inh hiacc | NCF1 inh | TNAP inh noacc | Ins promoter up | Autophagy HCS
CC(C)(C)NC(=O)COc1ccc(CNn2nnnc2N)cc1 | 1.1 | -7 | 56* | -1 | -0.1 | i
CC1=NOC(=O)/C1=C\c1ccc(-c2cc(Cl)ccc2Cl)o1 | 1 | -1 | -5 | 4 | -0.53 | i
O=C(CSc1ccc2ccccc2n1)N1CCC(c2noc3ccc(F)cc23)CC1 | 1 | -3 | -24 | -12 | nt | i
Cc1c(Br)c(=O)oc2c(Br)c(O)c(O)cc12 | 1 | 2 | 1 | 50* | 0.4 | i
Cc1ccc(C(=O)CSC2=C(C#N)C(c3ccco3)C3=C(CC(C)(C)CC3=O)N2)cc1 (stereo unspecified) | 1 | 4 | -25 | 1 | -1.7 | i
COc1ccc2c(-c3cc4ccc(OCc5ccc(F)cc5)cc4oc3=O)cc(=O)oc2c1 | 1 | 0 | 37* | -12 | -0.09 | i
Cc1cc(NC(=O)c2ccc3c(c2)C(=O)N(C2CCCCC2)C3=O)no1 | 1 | -3 | 13 | -5 | 0.31 | +
CN(C)c1ccc(/C=N/NC(=O)CN(c2ccccc2Cl)S(C)(=O)=O)cc1Br | 1.1 | -10 | -9 | 6 | 3.6* | i
N#CC(C(=O)NCc1ccccc1)c1nc2ccccc2nc1N1CCCC1 (stereo unspecified) | 0.9 | 10 | -33 | 4 | 1.7 | +
CCc1cccc(C)c1N1C(=O)CC(C)(C)CC1=O | nt | nt | -10 | nt | -0.06 | nt
CCN(CC)C(=O)c1sc(NC(=O)C(C)C)c(C#N)c1C | 1.1 | -6 | -5 | -14 | -0.21 | i
COc1ccc(-c2nn(-c3ccccc3C)cc2CNC(C)c2cn(C)nc2C)cc1F (stereo unspecified) | 1 | -1 | 18 | -6 | -0.01 | i
CCOc1ccc2nc(N3C(=O)/C(=C/c4ccccc4)NC3=S)sc2c1 | 0.9 | 14 | -87 | 3 | -0.58 | +
CNC(=S)NNC(=O)c1sc(-c2cc(C)on2)nc1C | nt | nt | -6 | nt | -0.01 | nt
Cc1cccc2sc(NNC(=O)c3ccc4c(c3)OCCO4)nc12 | 1 | -1 | 3 | -25 | 3.4* | i
Cc1ccc(NC(=O)Cn2c(O)c(N=NC(=O)c3cc([N+](=O)[O-])ccc3O)c3ccccc32)cc1 | nt | nt | -19 | nt | -0.03 | nt
Clc1ccc(-c2nnc(Sc3nc4ccccc4o3)c3ccccc23)cc1 | 1 | -3 | -18 | -9 | nt | i
Cc1ccc(NC(=O)CN2C(=O)N/C(=C/c3ccc(C)o3)C2=O)cc1 | 1 | -4 | -39 | -11 | 0.03 | i
Cc1ccc(OCc2ccc(C(=O)O)o2)c([N+](=O)[O-])c1 | 1.1 | -6 | -15 | -2 | 0.19 | i
Cn1c(SCC(=O)c2ccccc2)nnc1-c1cccs1 | nt | nt | -16 | nt | -0.47 | nt
CCN(C(=O)c1cc2c(=O)[nH]c3ccc(C)cc3c2s1)c1ccc(OC)cc1 | nt | nt | -9 | nt | -1.6 | nt

Source: PubChem
